Tests used:
L1210 [1] = test: (§1) Inhibition of L1210 (murine leukemia) cell growth in vitro.; assay type: functional, Mus musculus; design: concentration or dose not given beside the values
Summary of the method: (§2)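 Murine L1210 leukemia cells seeded at 1000 cells/well in RPMI-1640 containing 5% fetal calf serum and 0.5% DMSO, exposed to nine 2-fold serial dilutions for 3 days. Growth was read by MTT (4 h), with formazan dissolved in DMSO and measured spectrophotometrically. IC50 comes from semilog concentration plots of the mean of four assessments per dilution versus control growth.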

[2] = target: Thymidylate synthase (Escherichia coli) (UniProt C3SWJ7)
Thymidylate synthase (Escherichia coli), sequence (C3SWJ7 1-264): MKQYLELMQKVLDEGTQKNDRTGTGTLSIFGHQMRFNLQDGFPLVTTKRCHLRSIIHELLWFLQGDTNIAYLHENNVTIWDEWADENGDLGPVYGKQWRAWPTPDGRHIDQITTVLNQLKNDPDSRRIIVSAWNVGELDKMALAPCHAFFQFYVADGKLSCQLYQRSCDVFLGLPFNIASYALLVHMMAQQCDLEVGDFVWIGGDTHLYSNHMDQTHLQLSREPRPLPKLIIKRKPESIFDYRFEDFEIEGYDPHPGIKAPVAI

[3] = target: Thymidylate synthase (Escherichia coli) (UniProt C3SWJ7); remark: listed apart in the source
[4] = target: Thymidylate synthase (Homo sapiens) (UniProt P04818)
Thymidylate synthase (Homo sapiens), sequence (P04818 2-313 limits assumed): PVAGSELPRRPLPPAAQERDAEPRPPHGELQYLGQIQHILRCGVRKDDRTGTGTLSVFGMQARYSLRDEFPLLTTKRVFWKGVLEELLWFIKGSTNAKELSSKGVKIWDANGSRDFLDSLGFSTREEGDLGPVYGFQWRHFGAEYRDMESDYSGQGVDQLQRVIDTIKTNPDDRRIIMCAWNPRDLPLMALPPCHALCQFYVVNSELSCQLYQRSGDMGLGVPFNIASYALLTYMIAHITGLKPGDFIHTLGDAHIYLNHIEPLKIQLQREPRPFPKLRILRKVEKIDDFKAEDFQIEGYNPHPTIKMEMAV

CCRF-CEM [5] = test: Activity for growth inhibition in tissue culture of human leukemias( CCRF-CEM); assay type: functional, cell-based
Summary of the method: (§3)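 MTT colorimetric growth assay (modified Mosmann) in CCRF-CEM human leukemia cells seeded at 10 000 cells/well in RPMI-1640 with 5% fetal calf serum and 0.5% DMSO. Nine 2-fold serial dilutions of compound, 5 day incubation, then 4 h MTT and formazan dissolved in DMSO for spectrophotometric reading. IC50 taken from semilog plots of the mean of four growth assessments per dilution relative to control cultures.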

[6] = target: Thymidylate synthase (Homo sapiens) (UniProt P04818); remark: listed apart in the source
CCRF-CEM [7] = test: (§4) Inhibition of CCRF-CEM (human leukemia) cell growth in vitro.; assay type: functional; design: concentration or dose not given beside the values; summary of the method: as §3
L1210 [8] = test: Inhibition of murine L1210 cell line tissue culture growth; assay type: functional, cell-based; settings: Mus musculus; summary of the method: as §2
CCRF-CEM [9] = test: Inhibitory activity of compound against growth of human leukemias (CCRF-CEM) in tissue culture; assay type: functional; summary of the method: as §3
CCRF-CEM [10] = test: as §4; assay type: functional, cell-based; summary of the method: as §3
GC3/MTK- [11] = test: Inhibition of GC3/M TK- (human adenocarcinoma) cell growth in vitro.; assay type: functional, cell-based
Summary of the method: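 Thymidine kinase-deficient human adenocarcinoma GC3/M TK- cells seeded at 10 000 cells/well in RPMI-1640 with 10% fetal calf serum and 0.5% DMSO. Compound given as nine 2-fold serial dilutions over a 5 day incubation, then 4 h MTT and spectrophotometric formazan read after DMSO dissolution. IC50 from semilog plots of the mean of four growth assessments relative to control cultures.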

GC3/MTK- [12] = test: (§5) Inhibitory activity of compound against growth of thymidine kinase-deficient human adenocarcinoma cell line (GC3/M TK-) in tissue culture; assay type: functional; design: concentration or dose not given beside the values
Summary of the method: (§6)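 MTT colorimetric growth assay in the thymidine kinase-deficient human adenocarcinoma line. Seeded at 10 000 cells/well in RPMI-1640 with 10% fetal calf serum and 0.5% DMSO. Nine 2-fold serial dilutions of compound, 5 day incubation, then 4 h MTT. Formazan dissolved in DMSO and read spectrophotometrically. IC50 taken from semilog plots of the mean of four growth assessments per dilution, relative to control cultures.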

CCRF-CEM [13] = test: Inhibitory activity of compound against growth of human leukemias (CCRF-CEM) cell line in tissue culture; assay type: functional
Summary of the method: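 CCRF-CEM human leukemia cells seeded at 10 000 cells/well in RPMI-1640 with 5% fetal calf serum and 0.5% DMSO. Exposed to nine 2-fold serial dilutions for 5 days, followed by 4 h with MTT. Formazan dissolved in DMSO and measured spectrophotometrically. IC50 read from semilog plots of the mean of four growth assessments per dilution versus control growth.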

GC3/MTK- [14] = test: as §5; assay type: functional; summary of the method: as §6
L1210 [15] = test: as §1; assay type: functional, Mus musculus; summary of the method: as §2

SMILES: C#CCN(Cc1ccc2nc(C)nc(O)c2c1)c1ccc(Cl)cc1
- Inhibition (L1210 [1]): 25%
- Kii [2]: 3.7 µM
- Kis [3]: 0.85 µM
- Kii [4]: 0.77 µM
- IC50 (CCRF-CEM [5]): > 4 µM
- Kis [6]: 0.36 µM
- Inhibition (CCRF-CEM [7]): 20%
- IC50 (L1210 [8]): > 4 µM

SMILES: C#CCN(Cc1ccc2nc(C)nc(O)c2c1)c1ccc(S(=O)(=O)N2CCN(C)CC2)cc1
- Inhibition (L1210 [1]): 27%
- Kii [2]: 0.28 µM
- Kis [3]: 0.13 µM
- Inhibition (CCRF-CEM [9]): 24%
- Kii [4]: 0.19 µM
- Kis [6]: 0.083 µM
- IC50 (CCRF-CEM [10]): > 10 µM
- IC50 (L1210 [8]): > 10 µM
- IC50 (GC3/MTK- [11]): > 10 µM
- Inhibition (GC3/MTK- [12]): 17%

SMILES: C#CCN(Cc1ccc2nc(C)nc(O)c2c1)c1cccc(C(F)(F)F)c1
- Inhibition (CCRF-CEM [13]): 41%
- IC50 (CCRF-CEM [10]): > 4.3 µM
- IC50 (L1210 [8]): > 2.2 µM
- IC50 (GC3/MTK- [11]): > 4.3 µM
- Inhibition (GC3/MTK- [14]): 25%
- Inhibition (L1210 [15]): 35%
